Measured values pooled from the literature.
Lines come from different studies, so protocols differ.
Effect on: cell growth or viability

C=CC(=O)NC1CCN(c2ncc3ncnc(Nc4ccc(Oc5ccc6c(c5)ncn6C)c(C)c4)c3n2)CC1  IC50 (SNU-216): 18.2 nM
O=C(C=Cc1ccccc1)Nc1cc(-c2ccnc(N3CCOCC3)c2)ccn1  IC50 (HeLa; MTT; 72 h): 402 nM
Cc1nc(Nc2ccc3c(c2)/C(=C/c2ccccc2C)C(=O)N3C)c2ccccc2n1  IC50 (H22; MTT): 4780 nM
Nc1ccc(/C=C/C(=O)N2CCc3c(oc4c(-c5ccc(F)cc5)cc(-c5ccc(C(=O)N6CCC(F)(F)CC6)nn5)cc34)C2)cn1  IC50 (U2OS; CCK-8; 72 h): 640 nM
COc1cc2c3c(n(CCCN4CCOCC4)c(=O)c2cc1OC)-c1nc2c(cc1C3=O)OCO2  IC50 (L-363; MTS; 72 h): 342 nM
Nc1ccc(/C=C/C(=O)N2CCc3c(oc4c(-c5ccc(F)cc5)cc(-c5ccc(C(=O)N6CCOCC6)nn5)cc34)C2)cn1  IC50 (U2OS; CCK-8; 72 h): 730 nM
COc1cc2c3c(n(CCCNCCO)c(=O)c2cc1OC)-c1nc2c(cc1C3=O)OCO2  IC50 (L-363; MTS; 72 h): 154 nM
C=C(F)C(=O)N1CCN(c2nc(OC[C@@H]3CCCN3C)nc3c2CCN(c2cccc4cccc(Cl)c24)C3)C[C@@H]1CC#N  IC50 (NCI-H1792; ATP luminescence): 674 nM
Cc1nc(Nc2ccc3c(c2)/C(=C/c2ccccc2C)C(=O)N3)c2ccccc2n1  IC50 (H22; MTT): 9920 nM
O=c1c(C=NNC(=S)Nc2ccccc2)coc2ccccc12  IC50 (HeLa; MTT; 24 h): > 100000 nM
Cc1nc(NC(=O)N2CCC[C@H]2C(N)=O)sc1-c1ccnc(C(C)(C)C(F)(F)F)c1  IC50 (H22; MTT): 25400 nM
Cc1noc2c1-c1ccccc1C(c1ccc(Cl)cc1)=N[C@H]2CC(N)=O  IC50 (NB-4; ATP luminescence; 72 h): 760 nM
Nc1ccc(/C=C/C(=O)N2CCc3c(oc4c(-c5ccc(F)cc5)cc(-c5cnc(C(=O)N6CCC(F)(F)CC6)nc5)cc34)C2)cn1  IC50 (U2OS; CCK-8; 72 h): 950 nM
COc1cc2ncnc(N(C)c3ccc4c(c3)/C(=C/c3ccccc3)C(=O)N4C)c2cc1OC (mixture of isomers)  IC50 (H22; MTT): 4960 nM
CCN1[C@@H](C(=O)NC23CCC(C(=O)O)(CC2)CC3)[C@H](c2cccc(Cl)c2F)[C@]2(C(=O)Nc3cc(Cl)ccc32)C12CCCCC2  IC50 (U2OS; resazurin; 72 h): > 1000 nM
